Results of several laboratories.
Protocols differ between the studies behind these lines.
Target: Dual specificity protein kinase CLK1 (CLK1, Homo sapiens, UniProt P49759)

`Cc1ccc(NC(=O)c2ccnc(C(F)(F)F)c2)cc1-c1cc(OCCO)nc(N2CCOCC2)c1` has a remaining binding of 92% (binding, competition with immobilised ligand; 1 µM).
`COc1ccc2oc(-c3ccc4nc(N)oc4c3)c/c(=N\c3ccccc3NC(=O)CCN)c2c1` gave a remaining binding of 94% (binding; 1 µM).
For `C1=C/COCc2cc(ccc2OCCN2CCCC2)Nc2nccc(n2)-c2cccc(c2)COC/1`, the remaining binding was 27% (binding; 0.1 µM).
`C=CC(=O)N1CCC([C@@H]2CCNc3c(C(N)=O)c(-c4ccc(Oc5ccccc5)cc4)nn32)CC1` has an inhibition of 19% (enzyme activity, inhibitor; 1 µM).
`CN1CCN(C(=O)c2ccc(NC(=O)Nc3ccc(N(C)c4ccnc(Nc5ccc(CS(C)(=O)=O)cc5)n4)cc3)cc2)CC1` has a remaining binding of 84% (binding, competition with immobilised ligand; 1 µM).
`Cc1cc(O)c(-c2ccc([C@@H](C)CN(C)C)cc2)c2c1[nH]c(=O)c1sccc12` has an inhibition of -7.55% (enzyme activity, inhibitor; 0.1 µM).
With `CCCCC(=O)Nc1ccc(-c2ccc3ncn(CCC)c(=O)c3c2)cn1` the remaining binding was 79% (binding, competition with immobilised ligand; 0.5 µM).
`C=CC(=O)N1CCC[C@@H](n2nc(-c3ccc(Oc4ccccc4)cc3)c3c(N)ncnc32)C1` has an inhibition of 23% (enzyme activity, inhibitor; 1 µM).
With `C#Cc1cc(-c2cc(Nc3nc(N[C@@H](C)c4ccc(F)cn4)ncc3Cl)n[nH]2)ccc1C=O` the inhibition was 34.2% (enzyme activity, inhibitor; 0.2 µM).
